Measured values reported in ChEMBL document CHEMBL5223165, “Discovery of Coumarin-Based MEK1/2 PROTAC Effective in Human Cancer Cells” (ACS Med Chem Lett, 2023).
Each block holds one molecule with its values, some of them ahead of it. The source made the active and inactive calls. The calls are words filed in the database; no cut-off is given here.

Assays:
[1] = target: T1, Protein cereblon/Dual specificity mitogen-activated protein kinase kinase 1/Dual specificity mitogen-activated protein kinase kinase 2 (Homo sapiens) (UniProt P36507+Q02750+Q96SW2); experiment: Protac activity at CRBN/MEK1/2 in human A549 cells assessed as MEK1/2 degradation at 1 uM incubated for 24 hrs by Western blot analysis relative to control; format: cell-based
[2] = target: T1, Protein cereblon/Dual specificity mitogen-activated protein kinase kinase 1/Dual specificity mitogen-activated protein kinase kinase 2 (Homo sapiens); experiment: Protac activity at CRBN/MEK1/2 in human A549 cells assessed as MEK1/2 degradation at 10 uM incubated for 24 hrs by Western blot analysis relative to control; format: cell-based
[3] = target: T2, von Hippel-Lindau disease tumor suppressor/Dual specificity mitogen-activated protein kinase kinase 2/Dual specificity mitogen-activated protein kinase kinase 1 (Homo sapiens) (UniProt P36507+Q02750+P40337); experiment: Protac activity at VHL/MEK1/2 in human A549 cells assessed as MEK1/2 degradation at 10 uM incubated for 24 hrs by Western blot analysis relative to control; format: cell-based
[4] = target: T2, von Hippel-Lindau disease tumor suppressor/Dual specificity mitogen-activated protein kinase kinase 2/Dual specificity mitogen-activated protein kinase kinase 1 (Homo sapiens); experiment: Protac activity at VHL/MEK1/2 in human A549 cells assessed as MEK1/2 degradation at 1 uM incubated for 24 hrs by Western blot analysis relative to control; format: cell-based
A-375 [5] = experiment: Antiproliferative activity against human A-375 cells assessed as inhibition of cell growth at 10 uM incubated for 48 hrs by MTT assay; format: functional; set-up: scale not given: the % may be the effect or the level left
[6] = target: T3, Dual specificity mitogen-activated protein kinase kinase; MEK1/2 (Homo sapiens, UniProt P36507+Q02750); experiment: Induction of MEK1/2 degradation in human A549 cells at 1 uM incubated for 4 hrs by Western blot analysis; format: cell-based
Procedure, shortened: (§1)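 Time course in A549 cells at 1 μM degrader, sampled at several time points up to 24 h. MEK1/2 protein reduction was judged by Western blot at each time point.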

[7] = target: Dual specificity mitogen-activated protein kinase kinase 1 (Homo sapiens, UniProt Q02750); experiment: Induction of MEK1 degradation in human A549 cells incubated for 24 hrs by Western blot analysis; format: cell-based
Procedure, shortened: (§2)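 A549 cells exposed to a range of degrader concentrations for 24 h. MEK1 and MEK2 protein levels were read by Western blot, and a separate half-maximal degradation concentration (DC50) was derived for each.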

A549 = experiment: Antiproliferative activity against human A549 cells incubated for 4 days by MTT assay; format: functional, cell-based; conditions: A549, 96 h
[8] = target: Dual specificity mitogen-activated protein kinase kinase 2 (Homo sapiens, UniProt P36507); experiment: Induction of MEK2 degradation in human A549 cells incubated for 24 hrs by Western blot analysis; format: cell-based; procedure, shortened: as §2
[9] = target: T3, Dual specificity mitogen-activated protein kinase kinase; MEK1/2; experiment: Induction of MEK1/2 degradation in human A549 cells at 1 uM incubated for 24 hrs in presence of 3-(3-amino-2-fluorobenzyl)-4-methyl-7-(pyrimidin-2-yloxy)-2H-chromen-2-one by Western blot analysis; format: cell-based
[10] = target: T3, Dual specificity mitogen-activated protein kinase kinase; MEK1/2; experiment: Induction of MEK1/2 degradation in human A-375 cells incubated for 24 hrs by Western blot analysis; format: cell-based
Procedure, shortened: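 A375 cells were given a concentration series of degrader for 24 h. MEK1/2 protein was quantified by immunoblot, and the DC50 (half-maximal degradation concentration) was taken from the dose-response.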

[11] = Selectivity ratio of IC50 for human A549 cells to IC50 for human A-375 cells; format: functional
[12] = target: T3, Dual specificity mitogen-activated protein kinase kinase; MEK1/2; experiment: Induction of MEK1/2 degradation in human A549 cells at 1 uM incubated for 24 hrs by Western blot analysis; format: cell-based; procedure, shortened: as §1
[13] = target: T3, Dual specificity mitogen-activated protein kinase kinase; MEK1/2; experiment: Induction of MEK1/2 degradation in human A549 cells assessed as reduction in pERK1/2 levels at 1 to 30 uM incubated for 24 hrs by Western blot analysis; format: cell-based; conditions: dose 1-30 µM
[14] = target: T3, Dual specificity mitogen-activated protein kinase kinase; MEK1/2; experiment: Induction of MEK1/2 degradation in human A549 cells at 1 uM incubated for 24 hrs in presence of MG132 by Western blot analysis; format: cell-based
[15] = target: T3, Dual specificity mitogen-activated protein kinase kinase; MEK1/2; experiment: Induction of MEK1/2 degradation in human A549 cells at 1 uM incubated for 24 hrs in presence of MLN4924 by Western blot analysis; format: cell-based
[16] = target: T3, Dual specificity mitogen-activated protein kinase kinase; MEK1/2; experiment: Induction of MEK1/2 degradation in human A549 cells at 1 uM incubated for 24 hrs in presence of (2S,4R)-1-((S)-2-amino-3,3-dimethylbutanoyl)-4-hydroxy-N-((S)-1-(4-(4-methylthiazol-5-yl)phenyl)ethyl)pyrrolidine-2-carboxamide by Western blot analysis; format: cell-based
A-375 [17] = experiment: Antiproliferative activity against human A-375 cells incubated for 4 days by MTT assay; format: functional, cell-based; conditions: A-375, 96 h

T2 sequence (P36507 whole entry, looked up): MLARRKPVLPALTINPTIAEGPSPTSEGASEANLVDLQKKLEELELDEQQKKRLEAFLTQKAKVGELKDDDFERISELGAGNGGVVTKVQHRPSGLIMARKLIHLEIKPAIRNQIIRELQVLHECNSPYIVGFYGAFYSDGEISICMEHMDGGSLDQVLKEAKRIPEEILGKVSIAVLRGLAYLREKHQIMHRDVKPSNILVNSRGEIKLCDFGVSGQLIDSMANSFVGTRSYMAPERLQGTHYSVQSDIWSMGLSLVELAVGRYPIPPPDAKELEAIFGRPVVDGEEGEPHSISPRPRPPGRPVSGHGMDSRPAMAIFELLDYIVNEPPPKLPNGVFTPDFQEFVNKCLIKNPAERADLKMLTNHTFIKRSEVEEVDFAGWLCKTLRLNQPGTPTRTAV
T2 sequence (P40337 whole entry, looked up): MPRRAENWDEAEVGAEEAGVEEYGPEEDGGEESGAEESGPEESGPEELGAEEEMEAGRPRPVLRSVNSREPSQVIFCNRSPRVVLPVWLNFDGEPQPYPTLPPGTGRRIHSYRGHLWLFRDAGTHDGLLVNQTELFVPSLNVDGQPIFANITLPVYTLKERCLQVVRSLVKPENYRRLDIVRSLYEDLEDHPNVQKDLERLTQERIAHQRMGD
T2 sequence (Q02750 whole entry, looked up): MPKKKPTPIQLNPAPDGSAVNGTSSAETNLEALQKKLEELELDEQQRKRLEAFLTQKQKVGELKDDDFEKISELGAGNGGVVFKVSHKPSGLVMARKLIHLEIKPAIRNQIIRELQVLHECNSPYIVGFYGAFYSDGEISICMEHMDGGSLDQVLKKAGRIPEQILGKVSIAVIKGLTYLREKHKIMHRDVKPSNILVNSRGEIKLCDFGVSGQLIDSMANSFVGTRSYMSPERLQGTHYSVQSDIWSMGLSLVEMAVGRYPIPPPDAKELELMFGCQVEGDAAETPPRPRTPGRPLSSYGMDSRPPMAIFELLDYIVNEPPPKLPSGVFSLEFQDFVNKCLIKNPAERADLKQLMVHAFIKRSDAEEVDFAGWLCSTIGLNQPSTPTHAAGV
T3 sequence (P36507 whole entry, looked up): as the sequence (P36507 whole entry, looked up) above
T3 sequence (Q02750 whole entry, looked up): as the sequence (Q02750 whole entry, looked up) above
T1 sequence (P36507 whole entry, looked up): as the sequence (P36507 whole entry, looked up) above
T1 sequence (Q02750 whole entry, looked up): as the sequence (Q02750 whole entry, looked up) above
T1 sequence (Q96SW2 whole entry, looked up): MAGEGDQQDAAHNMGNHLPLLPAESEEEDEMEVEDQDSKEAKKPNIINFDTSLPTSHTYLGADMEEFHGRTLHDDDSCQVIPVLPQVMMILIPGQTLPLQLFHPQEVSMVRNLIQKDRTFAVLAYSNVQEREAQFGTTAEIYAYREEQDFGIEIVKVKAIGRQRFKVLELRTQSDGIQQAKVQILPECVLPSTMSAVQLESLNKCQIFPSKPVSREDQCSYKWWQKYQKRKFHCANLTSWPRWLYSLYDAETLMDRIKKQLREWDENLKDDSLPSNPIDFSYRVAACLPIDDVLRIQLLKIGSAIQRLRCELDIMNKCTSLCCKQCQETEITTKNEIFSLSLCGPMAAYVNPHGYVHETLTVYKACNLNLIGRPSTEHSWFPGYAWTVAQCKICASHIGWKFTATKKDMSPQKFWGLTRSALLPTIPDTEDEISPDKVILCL
Dual specificity mitogen-activated protein kinase kinase 2, sequence (P36507 whole entry): as the sequence (P36507 whole entry, looked up) above
Dual specificity mitogen-activated protein kinase kinase 1, sequence (Q02750 whole entry): as the sequence (Q02750 whole entry, looked up) above

SMILES: Cc1c(Cc2cccc(NCc3cn(CCOCCOCCOCCOCCOCCNc4cccc5c4C(=O)N(C4CCC(=O)NC4=O)C5=O)nn3)c2F)c(=O)oc2cc(Oc3ncccn3)ccc12 (configuration not stated)
Activity [2]: inactive

SMILES: Cc1ncsc1-c1ccc([C@H](C)NC(=O)[C@@H]2C[C@@H](O)CN2C(=O)[C@@H](NCCOCCOCCOCCOCCOCCn2cc(CNc3cccc(Cc4c(C)c5ccc(Oc6ncccn6)cc5oc4=O)c3F)nn2)C(C)(C)C)cc1
Activity [3]: inactive

SMILES: Cc1ncsc1-c1ccc([C@H](C)NC(=O)[C@@H]2C[C@@H](O)CN2C(=O)[C@@H](NC(=O)CCC(=O)NCCCC(=O)Nc2cccc(Cc3c(C)c4ccc(Oc5ncccn5)cc4oc3=O)c2F)C(C)(C)C)cc1
Activity [4]: 20% | Activity (A-375 [5]): 13%

SMILES: Cc1c(Cc2cccc(NCc3cn(CCOCCOCCOCCNc4cccc5c4C(=O)N(C4CCC(=O)NC4=O)C5=O)nn3)c2F)c(=O)oc2cc(Oc3ncccn3)ccc12 (configuration not stated)
Activity [2]: inactive

SMILES: Cc1ncsc1-c1ccc([C@H](C)NC(=O)[C@@H]2C[C@@H](O)CN2C(=O)[C@@H](NC(=O)CCC(=O)NCCCCCCCCCCCC(=O)Nc2cccc(Cc3c(C)c4ccc(Oc5ncccn5)cc4oc3=O)c2)C(C)(C)C)cc1
Activity [4]: < 5%

SMILES: Cc1ncsc1-c1ccc([C@H](C)NC(=O)[C@@H]2C[C@@H](O)CN2C(=O)[C@@H](NC(=O)CCC(=O)NCCCCCCCC(=O)Nc2cccc(Cc3c(C)c4ccc(Oc5ncccn5)cc4oc3=O)c2F)C(C)(C)C)cc1
Activity [4]: 78%

SMILES: Cc1ncsc1-c1ccc([C@H](C)NC(=O)[C@@H]2C[C@@H](O)CN2C(=O)[C@@H](NC(=O)CCC(=O)NCCCCCCC(=O)Nc2cccc(Cc3c(C)c4ccc(Oc5ncccn5)cc4oc3=O)c2F)C(C)(C)C)cc1
Activity [4]: 70%

SMILES: CNS(=O)(=O)Nc1cccc(Cc2c(C)c3ccc(Oc4ncccn4)cc3oc2=O)c1F
IC50 (A-375 [17]): 1.9 µM

SMILES: Cc1ncsc1-c1ccc([C@H](C)NC(=O)[C@@H]2C[C@@H](O)CN2C(=O)[C@@H](NCCOCCOCCOCCOCCn2cc(CNc3cccc(Cc4c(C)c5ccc(Oc6ncccn6)cc5oc4=O)c3)nn2)C(C)(C)C)cc1
Activity [3]: inactive

SMILES: Cc1ncsc1-c1ccc([C@H](C)NC(=O)[C@@H]2C[C@@H](O)CN2C(=O)[C@@H](NCCOCCOCCOCCn2cc(CNc3cccc(Cc4c(C)c5ccc(Oc6ncccn6)cc5oc4=O)c3)nn2)C(C)(C)C)cc1
Activity [3]: inactive

SMILES: Cc1c(Cc2cccc(NC(=O)CCCCCCNC(=O)CCC(=O)Nc3cccc4c3C(=O)N(C3CCC(=O)NC3=O)C4=O)c2F)c(=O)oc2cc(Oc3ncccn3)ccc12 (configuration not stated)
Activity [1]: 45%

SMILES: Cc1ncsc1-c1ccc([C@H](C)NC(=O)[C@@H]2C[C@@H](O)CN2C(=O)[C@@H](NCCOCCOCCOCCOCCn2cc(CNc3cccc(Cc4c(C)c5ccc(Oc6ncccn6)cc5oc4=O)c3F)nn2)C(C)(C)C)cc1
Activity [3]: inactive

SMILES: Cc1c(Cc2cccc(NCc3cn(CCOCCOCCNc4cccc5c4C(=O)N(C4CCC(=O)NC4=O)C5=O)nn3)c2F)c(=O)oc2cc(Oc3ncccn3)ccc12 (configuration not stated)
Activity [2]: inactive

SMILES: Cc1c(Cc2cccc(NCc3cn(CCOCCOCCOCCOCCNc4cccc5c4C(=O)N(C4CCC(=O)NC4=O)C5=O)nn3)c2F)c(=O)oc2cc(Oc3ncccn3)ccc12 (configuration not stated)
Activity [2]: inactive

SMILES: Cc1c(Cc2cccc(NCc3cn(CCOCCOCCOCCNc4cccc5c4C(=O)N(C4CCC(=O)NC4=O)C5=O)nn3)c2)c(=O)oc2cc(Oc3ncccn3)ccc12 (configuration not stated)
Activity [2]: inactive

SMILES: Cc1c(Cc2cccc(NC(=O)CCCNC(=O)CCC(=O)Nc3cccc4c3C(=O)N(C3CCC(=O)NC3=O)C4=O)c2F)c(=O)oc2cc(Oc3ncccn3)ccc12 (configuration not stated)
Activity [1]: inactive

The next lines start with results.

Activity [1]: inactive
SMILES: Cc1c(Cc2cccc(NC(=O)CCCCCNC(=O)CCC(=O)Nc3cccc4c3C(=O)N(C3CCC(=O)NC3=O)C4=O)c2F)c(=O)oc2cc(Oc3ncccn3)ccc12 (configuration not stated)

Activity [3]: inactive
SMILES: Cc1ncsc1-c1ccc([C@H](C)NC(=O)[C@@H]2C[C@@H](O)CN2C(=O)[C@@H](NCCOCCOCCn2cc(CNc3cccc(Cc4c(C)c5ccc(Oc6ncccn6)cc5oc4=O)c3)nn2)C(C)(C)C)cc1

Activity [3]: inactive
SMILES: Cc1ncsc1-c1ccc([C@H](C)NC(=O)[C@@H]2C[C@@H](O)CN2C(=O)[C@@H](NCCOCCOCCOCCn2cc(CNc3cccc(Cc4c(C)c5ccc(Oc6ncccn6)cc5oc4=O)c3F)nn2)C(C)(C)C)cc1

Activity [3]: inactive
SMILES: Cc1ncsc1-c1ccc([C@H](C)NC(=O)[C@@H]2C[C@@H](O)CN2C(=O)[C@@H](NCCOCCOCCOCCOCCOCCn2cc(CNc3cccc(Cc4c(C)c5ccc(Oc6ncccn6)cc5oc4=O)c3)nn2)C(C)(C)C)cc1

Activity [1]: 30%
SMILES: Cc1c(Cc2cccc(NC(=O)CCCCCCCNC(=O)CCC(=O)Nc3cccc4c3C(=O)N(C3CCC(=O)NC3=O)C4=O)c2F)c(=O)oc2cc(Oc3ncccn3)ccc12 (configuration not stated)

Activity [1]: < 5%
SMILES: Cc1c(Cc2cccc(NC(=O)CCCCNC(=O)CCC(=O)Nc3cccc4c3C(=O)N(C3CCC(=O)NC3=O)C4=O)c2F)c(=O)oc2cc(Oc3ncccn3)ccc12 (configuration not stated)

Activity [3]: 20%
SMILES: Cc1ncsc1-c1ccc([C@H](C)NC(=O)[C@@H]2C[C@@H](O)CN2C(=O)[C@@H](NCCOCCOCCn2cc(CNc3cccc(Cc4c(C)c5ccc(Oc6ncccn6)cc5oc4=O)c3F)nn2)C(C)(C)C)cc1

Activity [4]: 85% | Activity [6]: Active | DC50 [7]: 0.3 µM | IC50 (A549): 27.3 µM | DC50 [8]: 0.2 µM | Activity [9]: inactive | DC50 [10]: 2.8 µM | Activity [12]: > 70% | Activity [13]: Active | Activity [14]: inactive | Activity [15]: inactive | Activity [16]: inactive | IC50 (A-375 [17]): 2.8 µM
SMILES: Cc1ncsc1-c1ccc([C@H](C)NC(=O)[C@@H]2C[C@@H](O)CN2C(=O)[C@@H](NC(=O)CCC(=O)NCCCCC(=O)Nc2cccc(Cc3c(C)c4ccc(Oc5ncccn5)cc4oc3=O)c2F)C(C)(C)C)cc1
Ratio IC50 [11]: 10 | Activity (A-375 [5]): 60%

Activity [4]: < 5%
SMILES: Cc1ncsc1-c1ccc([C@H](C)NC(=O)[C@@H]2C[C@@H](O)CN2C(=O)[C@@H](NC(=O)CCC(=O)NCCCCCCC(=O)Nc2cccc(Cc3c(C)c4ccc(Oc5ncccn5)cc4oc3=O)c2)C(C)(C)C)cc1

Activity [2]: inactive
SMILES: Cc1c(Cc2cccc(NCc3cn(CCOCCOCCOCCOCCNc4cccc5c4C(=O)N(C4CCC(=O)NC4=O)C5=O)nn3)c2)c(=O)oc2cc(Oc3ncccn3)ccc12 (configuration not stated)

Activity [2]: inactive
SMILES: Cc1c(Cc2cccc(NCc3cn(CCOCCOCCNc4cccc5c4C(=O)N(C4CCC(=O)NC4=O)C5=O)nn3)c2)c(=O)oc2cc(Oc3ncccn3)ccc12 (configuration not stated)

Activity [4]: 72%
SMILES: Cc1ncsc1-c1ccc([C@H](C)NC(=O)[C@@H]2C[C@@H](O)CN2C(=O)[C@@H](NC(=O)CCC(=O)NCCCCCC(=O)Nc2cccc(Cc3c(C)c4ccc(Oc5ncccn5)cc4oc3=O)c2F)C(C)(C)C)cc1

Activity [2]: inactive
SMILES: Cc1c(Cc2cccc(NCc3cn(CCOCCOCCOCCOCCOCCNc4cccc5c4C(=O)N(C4CCC(=O)NC4=O)C5=O)nn3)c2)c(=O)oc2cc(Oc3ncccn3)ccc12 (configuration not stated)

Activity [4]: < 5%
SMILES: Cc1ncsc1-c1ccc([C@H](C)NC(=O)[C@@H]2C[C@@H](O)CN2C(=O)[C@@H](NC(=O)CCC(=O)NCCCC(=O)Nc2cccc(Cc3c(C)c4ccc(Oc5ncccn5)cc4oc3=O)c2)C(C)(C)C)cc1
Activity (A-375 [5]): 21%

Activity [4]: < 5%
SMILES: Cc1ncsc1-c1ccc([C@H](C)NC(=O)[C@@H]2C[C@@H](O)CN2C(=O)[C@@H](NC(=O)CCC(=O)NCCCCCCCCCCC(=O)Nc2cccc(Cc3c(C)c4ccc(Oc5ncccn5)cc4oc3=O)c2)C(C)(C)C)cc1
